Holding throughout (format): functional
Assay [1] relates to Aphis craccivora. Kind of assay: Insecticidal activity against Aphis craccivora (cowpea aphid) infested tender soybean shoots exposed to 2.5 mg/kg test compound solution assessed as insect mortality measured 24 hr post compound treatment. The settings on record: Aphis craccivora, 24 h. The essentials: (§1)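 Soybean tender shoots carrying 60 aphids were dipped in test solutions. Solutions were made from a 200 mg L^-1 stock in dimethylformamide, diluted with water containing TW-20. Insects were laboratory-reared, tests were held at 25±1 °C, and mortality was scored.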

Assay [2] concerns Plutella xylostella. Kind of assay: Insecticidal activity against Plutella xylostella (diamondback moth) grown on compound pre-treated fresh cabbage leaves assessed as insect mortality at 100 mg/kg measured 3 days post compound treatment by leaf-dip method. The essentials: (§2)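 Leaf-dip stomach-toxicity assay on laboratory-reared diamondback moth. Test solutions came from a 200 mg L^-1 stock in dimethylformamide, diluted with water containing TW-20. Control leaves were treated with water and dimethylformamide. Tests were held at 25±1 °C, percentage mortality was scored 3 days after treatment, and each treatment was run three times.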

Assay [3] relates to Aphis craccivora. Kind of assay: Insecticidal activity against Aphis craccivora (cowpea aphid) infested tender soybean shoots exposed to 50 mg/kg test compound solution assessed as insect mortality measured 24 hr post compound treatment. Summed up: as §1
The subject of assay [4] is Plutella xylostella. Kind of assay: Insecticidal activity against Plutella xylostella (diamondback moth) grown on compound pre-treated fresh cabbage leaves assessed as insect mortality at 200 mg/kg measured 3 days post compound treatment by leaf-dip method. The essentials: as §2
Assay [5] relates to Culex pipiens pallens. Kind of assay: Insecticidal activity against Culex pipiens pallens (mosquito) assessed as insect mortality at 50 ug/kg measured 1 day post compound treatment. The settings on record: 24 h. The essentials: (§3)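 Fourth-instar Culex pipiens pallens larvae, 20 per test, were laboratory-reared and placed in 100 mL of test solution made by adding 1 mL of compound dilution to 99 mL of water. Tests were held at 25±1 °C, percentage mortality was scored 1 day after treatment, and each test was run three times.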

Assay [6] concerns Culex pipiens pallens. The assay can be described thus: Insecticidal activity against Culex pipiens pallens (mosquito) assessed as insect mortality at 100 ug/kg measured 1 day post compound treatment. The settings on record: Culex pipiens, 24 h. Summed up:
as §3

In assay [7] the test system is Aphis craccivora. Kind of assay: Insecticidal activity against Aphis craccivora (cowpea aphid) infested tender soybean shoots exposed to 25 mg/kg test compound solution assessed as insect mortality measured 24 hr post compound treatment. Summed up:
as §1

Assay [8] has as its system Plutella xylostella. Kind of assay: Insecticidal activity against Plutella xylostella (diamondback moth) grown on compound pre-treated fresh cabbage leaves assessed as insect mortality at 2.5 mg/kg measured 3 days post compound treatment by leaf-dip method. Summed up: as §2
In assay [9] the test system is Plutella xylostella. Kind of assay: Insecticidal activity against Plutella xylostella (diamondback moth) grown on compound pre-treated fresh cabbage leaves assessed as insect mortality at 50 mg/kg measured 3 days post compound treatment by leaf-dip method. The essentials:
as §2

Assay [10] relates to Culex pipiens pallens. The assay can be described thus: Insecticidal activity against Culex pipiens pallens (mosquito) assessed as insect mortality at 25 ug/kg measured 1 day post compound treatment. The settings on record: 24 h. Summed up: as §3
In assay [11] the test system is Aphis craccivora. Kind of assay: Insecticidal activity against Aphis craccivora (cowpea aphid) infested tender soybean shoots exposed to 5 mg/kg test compound solution assessed as insect mortality measured 24 hr post compound treatment. To be noted: Aphis craccivora, 24 h. The essentials: as §1
The test system of assay [12] is Aphis craccivora. Kind of assay: Insecticidal activity against Aphis craccivora (cowpea aphid) infested tender soybean shoots exposed to 10 mg/kg test compound solution assessed as insect mortality measured 24 hr post compound treatment. The settings on record: Aphis craccivora, 24 h. The essentials:
as §1

Assay [13] concerns Aphis craccivora. The assay can be described thus: Ratio of LC50 of ethiprole to LC50 of test compound against Aphis craccivora (cowpea aphid) infested tender soybean shoots exposed to test compound solution assessed as insect mortality measured 24 hr post compound treatment.
Assay [14] concerns Plutella xylostella. The assay can be described thus: Insecticidal activity against Plutella xylostella (diamondback moth) grown on compound pre-treated fresh cabbage leaves assessed as insect mortality at 10 mg/kg measured 3 days post compound treatment by leaf-dip method. The settings on record: Plutella xylostella. The essentials: as §2
The next assay concerns Mythimna separata. The assay can be described thus: Insecticidal activity against Mythimna separata (Oriental armyworm) grown on compound pre-treated corn leaves assessed as insect mortality at 200 mg/kg measured 3 days post compound treatment by leaf-dip method.
The test system of assay [15] is Aphis craccivora. The assay can be described thus: Insecticidal activity against Aphis craccivora (cowpea aphid) infested tender soybean shoots exposed to test compound solution assessed as insect mortality measured 24 hr post compound treatment. The essentials:
as §1

For assay [16], the system named is Plutella xylostella. The assay can be described thus: Insecticidal activity against Plutella xylostella (diamondback moth) grown on compound pre-treated fresh cabbage leaves assessed as insect mortality at 5 mg/kg measured 3 days post compound treatment by leaf-dip method. To be noted: Plutella xylostella. The essentials:
as §2

The subject of assay [17] is Aphis craccivora. The assay can be described thus: Insecticidal activity against Aphis craccivora (cowpea aphid) infested tender soybean shoots exposed to 100 mg/kg test compound solution assessed as insect mortality measured 24 hr post compound treatment. The essentials:
as §1

In assay [18] the test system is Plutella xylostella. Kind of assay: Insecticidal activity against Plutella xylostella (diamondback moth) grown on compound pre-treated fresh cabbage leaves assessed as insect mortality at 25 mg/kg measured 3 days post compound treatment by leaf-dip method. The settings on record: Plutella xylostella. The essentials:
as §2

Assay [19] relates to Aphis craccivora. The assay can be described thus: Insecticidal activity against Aphis craccivora (cowpea aphid) infested tender soybean shoots exposed to 200 mg/kg test compound solution assessed as insect mortality measured 24 hr post compound treatment. Summed up: as §1

As a reminder, the mortality is the share of the test organisms that died.

Consider `CCCOC(Nc1c([S+](C)[O-])c(C#N)nn1-c1c(Cl)cc(C(F)(F)F)cc1Cl)C(Cl)(Cl)Cl` (stereo not given), for which the mortality at 2.5 mg/kg with Aphis craccivora [1] and in the assay on Plutella xylostella [8] was 0% in each case. In addition, the mortality at 100 mg/kg with Plutella xylostella [2] and with Aphis craccivora [17] was 100% in each case. Further, the mortality at 50 mg/kg in the assay with Aphis craccivora [3] and in the assay on Plutella xylostella [9] was 100% throughout. In addition, the mortality at 200 mg/kg with Plutella xylostella [4] turned out to be 100%; in the assay on Mythimna separata, 40%; in the assay on Aphis craccivora [19], 100%. For the same compound, in the assay with Culex pipiens pallens [5], the mortality at 0.05 mg/kg was determined as 100%. In the assay with Culex pipiens pallens [6], the mortality at 0.1 mg/kg stood at 100%. The mortality at 25 mg/kg in the assay with Aphis craccivora [7] and in the assay on Plutella xylostella [18] was 100% in each case. The mortality at 0.025 mg/kg in the assay with Culex pipiens pallens [10] was determined as 50%. Moreover, the mortality at 5 mg/kg with Aphis craccivora [11] is 91%; with Plutella xylostella [16], 30%. For the same compound, the mortality at 10 mg/kg came to 100% with Aphis craccivora [12] and 71% in the assay with Plutella xylostella [14]. Moreover, the RatioLC50 in the assay on Aphis craccivora [13] is listed as 4.3. In the assay on Aphis craccivora [15], the LC50 turned out to be 2.7616 mg/kg.

Values taken from ChEMBL document CHEMBL3044673, “Design, synthesis and insecticidal activity of novel phenylpyrazoles containing a 2,2,2-trichloro-1-alkoxyethyl moiety” (2010).
